Source: ChEMBL document CHEMBL1137291, “p38 MAP kinase inhibitors. Part 5: discovery of an orally bio-available and highly efficacious compound based on the 7-amino-naphthyridone scaffold” (Bioorg Med Chem Lett, 2006)

How the values were obtained:
THP-1 = assay: Inhibition of TNFalpha release from LPS-stimulated human monocyte THP1 cells; assay type: functional, cell-based
[1] = Cmax in Sprague-Dawley rat at 1 mg/kg, po; assay type: ADME, organism-based; parameters: dose 1 mg/kg, route oral; details: in vivo
Method in brief: (§1)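 Sprague-Dawley rats (male where specified) were dosed orally at 1 mpk, in one case as a 0.5% methylcellulose suspension. Plasma exposure was followed to give oral bioavailability, AUC, C_max and half-life.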

[2] = Half life in Sprague-Dawley rat at 1 mg/kg, po; assay type: ADME, organism-based; parameters: dose 1 mg/kg, route oral; details: in vivo; method in brief: as §1
[3] = Bioavailability in Sprague-Dawley rat at 1 mg/kg, po; assay type: ADME, organism-based; details: in vivo; method in brief: as §1
Rattus norvegicus [4] = assay: Inhibition of TNFalpha production in rat LPS challenge model at 3 mg/kg, po after 24 hrs; assay type: functional
Blood = assay: Inhibition of LPS-stimulated TNFalpha release in human whole blood; assay type: functional, tissue-based
Rattus norvegicus [5] = assay: Reduction of TNFalpha production in rat LPS challenge model at 10 mg/kg, po after 3 hrs; assay type: functional; parameters: scale not given: the % may be the effect or the level left
Rattus norvegicus [6] = assay: Inhibition of TNFalpha production in rat LPS challenge model at 3 mg/kg, po after 16 hrs; assay type: functional
Rattus norvegicus [7] = organism: Rattus norvegicus; assay: Inhibition of paw swelling in AIA Lewis rat after 21 days; assay type: functional; details: 504 h
Method in brief: (§2)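 Seven-week-old female Lewis rats had adjuvant injected into the left hind paw on day 0. Disease developed over 12 days, then rats were dosed orally at 0.1, 0.3, 1 or 3 mpk once daily for ten days. On days 0, 12 and 21 they were weighed, paw volumes measured and radiographs taken. Swelling of the secondary paw was scored.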

Rattus norvegicus [8] = assay: Inhibition of TNF-alpha production in rat LPS challenge model at 1 mg/kg, po after 24 hrs; assay type: functional
[9] = Clearance in Sprague-Dawley rat at 1 mg/kg; assay type: ADME, organism-based; parameters: dose 1 mg/kg; details: in vivo
[10] = Half life in Sprague-Dawley rat at 1 mg/kg; assay type: ADME, organism-based; parameters: dose 1 mg/kg; details: in vivo; method in brief: as §1
[11] = Oral bioavailability in rhesus macaque; assay type: ADME, organism-based, Macaca mulatta; details: rhesus monkey, in vivo
[12] = Clearance in rhesus macaque; assay type: ADME, organism-based, Macaca mulatta; details: rhesus monkey, in vivo
[13] = Oral bioavailability in Sprague-Dawley rat; assay type: ADME, organism-based; details: in vivo; method in brief: as §1
Rattus norvegicus [14] = assay: Inhibition of paw swelling in AIA Lewis rat at 1 mg/kg, po after 21 days; assay type: functional; details: 504 h; method in brief: as §2
Rattus norvegicus [15] = assay: Inhibition of paw swelling in AIA Lewis rat at 0.3 mg/kg, po after 21 days; assay type: functional; details: 504 h; method in brief: as §2
[16] = Volume of distribution in rhesus macaque; assay type: ADME, organism-based, Macaca mulatta; details: rhesus monkey, in vivo; read-out: Vdss
Rattus norvegicus [17] = assay: Inhibition of TNFalpha production in rat LPS challenge model at 0.1 mg/kg, po after 24 hrs; assay type: functional
Rattus norvegicus [18] = assay: Inhibition of TNF-alpha production in rat LPS challenge model at 0.3 mg/kg, po after 24 hrs; assay type: functional
[19] = Cmax in Sprague-Dawley rat at 1 mg/kg; assay type: ADME, organism-based; parameters: dose 1 mg/kg; details: in vivo; method in brief: as §1
[20] = Volume of distribution in Sprague-Dawley rat at 1 mg/kg; assay type: ADME, organism-based; parameters: dose 1 mg/kg; details: in vivo, read-out: Vdss
Rattus norvegicus [21] = assay: Inhibition of paw swelling in AIA Lewis rat at 3 mg/kg, po after 21 days; assay type: functional; details: 504 h; method in brief: as §2
Rattus norvegicus [22] = assay: Inhibition of TNFalpha production in rat LPS challenge model at 3 mg/kg, po after 6 hrs; assay type: functional
Rattus norvegicus [23] = assay: Inhibition of paw swelling in AIA Lewis rat at 0.1 mg/kg, po after 21 days; assay type: functional; details: 504 h; method in brief: as §2
Mus musculus = assay: Inhibition of TNFalpha production in BALB/c mouse at 0.3 mg/kg up to 24hrs; assay type: functional
Method in brief: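 Female Balb/c mice aged 12–16 weeks were given compound orally in 0.5% methylcellulose 22.5 h before LPS challenge. They were sacrificed 1.5 h after challenge, and plasma TNF-a was measured by ELISA.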

[24] = Half life in rhesus macaque; assay type: ADME, organism-based, Macaca mulatta; details: rhesus monkey, in vivo
[25] = Half life in rat; assay type: ADME, organism-based; details: in vivo; method in brief: as §1
[26] = Cmax in rat; assay type: ADME, organism-based; details: in vivo; method in brief: as §1
[27] = Oral bioavailability in rat; assay type: ADME, organism-based; details: in vivo; method in brief: as §1

O=c1ccc2c(-c3ccc(F)cc3F)[n+]([O-])ccc2n1-c1c(Cl)cccc1Cl
IC50 (THP-1): 200 nM
Cmax [1]: 3.5 µM
half-life [2]: 9.9 h
bioavailability [3]: 98%
inhibition in vivo at 3 mg/kg (Rattus norvegicus [4]): 80%

O=c1ccc2c(-c3ccc(F)cc3F)nccc2n1-c1ccccc1Cl
IC50 (Blood): 86.1 nM
IC50 (THP-1): 40.5 nM

O=c1ccc2c(-c3ccc(F)cc3F)nc(O)cc2n1-c1c(F)cccc1F
IC50 (Blood): 121 nM
IC50 (THP-1): 4.5 nM
Activity (Rattus norvegicus [5]): 70%

CNc1cc2c(ccc(=O)n2-c2c(F)cccc2F)c(-c2ccc(F)cc2F)n1
IC50 (Blood): 73 nM
IC50 (THP-1): 7.3 nM

Nc1cc2c(ccc(=O)n2-c2c(F)cccc2F)c(-c2ccc(F)cc2F)n1
inhibition in vivo at 3 mg/kg (Rattus norvegicus [6]): 95%
ED50 (Rattus norvegicus [7]): 0.22 mg/kg
inhibition in vivo at 1 mg/kg (Rattus norvegicus [8]): 79%
inhibition in vivo at 1 mg/kg (Rattus norvegicus [8]; read-out: Inhibition): 79%
clearance [9]: 1.6 mL/min/kg
half-life [10]: 6.5 h
IC50 (Blood): 34 nM
bioavailability [11]: 22%
clearance [12]: 1.3 mL/min/kg
bioavailability [13]: 68%
inhibition in vivo at 1 mg/kg (Rattus norvegicus [14]): 65%
IC50 (THP-1): 0.69 nM
inhibition in vivo at 0.3 mg/kg (Rattus norvegicus [15]): 54%
Vd [16]: 0.9 L/kg
inhibition in vivo at 0.1 mg/kg (Rattus norvegicus [17]): 53%
inhibition in vivo at 0.3 mg/kg (Rattus norvegicus [18]): 75%
Cmax [19]: 3.5 µM
Vd [20]: 0.9 L/kg
inhibition in vivo at 3 mg/kg (Rattus norvegicus [21]): 80%
inhibition in vivo at 3 mg/kg (Rattus norvegicus [22]): 97%
inhibition in vivo at 0.1 mg/kg (Rattus norvegicus [23]): 38%
inhibition in vivo at 0.3 mg/kg (Mus musculus): > 90%
inhibition in vivo at 3 mg/kg (Rattus norvegicus [4]): 92%
half-life [24]: 11.6 h

O=c1ccc2c(-c3ccc(F)cc3F)nccc2n1-c1c(Cl)cccc1Cl
inhibition in vivo at 3 mg/kg (Rattus norvegicus [6]): 37%
half-life [25]: 2 h
IC50 (Blood): 101 nM
IC50 (THP-1): 6.6 nM
Cmax [26]: 1 µM
bioavailability [27]: 57%
inhibition in vivo at 3 mg/kg (Rattus norvegicus [22]): 61%
inhibition in vivo at 3 mg/kg (Rattus norvegicus [4]): 27%

O=c1ccc2c(-c3ccc(F)cc3F)nccc2n1-c1c(F)cccc1F
IC50 (Blood): 145 nM
IC50 (THP-1): 7 nM
